ERp5 block – inhibitors of ERp5-driven insulin aggregation, primary screen, biochemical, turbidity, absorbance 650 nm, single point; inhibition, % at 9.99 µM; 90 min; hit rate 0.05% among 350,000; Protein disulfide-isomerase A6 (Homo sapiens), Q15084;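 active = mean replicate inhibition above about 25%, with every replicate also reaching it, limit read from the data, passing the limit was not always enough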
C2C12 statin – suppressors of statin myotoxicity in C2C12 myotubes, primary screen, cell-based, single point, plate reader | C2C12 myotubes + simvastatin, ATP luminescence, 48 h; scaled: DMSO 0, geranylgeraniol control 100 | rescue of ATP level, % at 7.49 µM | hit rate 0.78% among 330,000;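 active = mean ATP rescue above about 67%, or every replicate alone reaching that limit, limit read from the data, passing the limit was not always enough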;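 note: myotubes were challenged with 10 µM simvastatin during compound exposure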
Cneo AK release – Cryptococcus neoformans cell lysis inducers, primary screen, AK release luminescence, single concentration | C. neoformans lysis, adenylate kinase release luminescence, 4 h; normalised: neutral wells 0, clomiphene wells 100 | lysis activity, % at 15 µM | hit rate 0.2% among 360,000;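 active = mean lysis activity across replicates of at least 80%, whatever share of replicates individually reach that level; inactive = mean lysis activity below 80%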
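Assay system: log-phase C. neoformans yeast / Quantity: yeast cell density of 5 × 10^6 cells/mL / Medium: fresh YPD growth medium / Compound: single dose / Timing: static 4 h at 37 °C with compound, 1 h detection / Measured by: adenylate kinase release luminescence / Read-out: lysis from increased AK signal / Benchmarks: Clomiphene as positive lysis control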
DENV2 CPE rescue – inhibitors of DENV2 cytopathic effect, primary screen, cell-based, plate reader, single concentration | AID 651640, 2012 | DENV2-infected cells, cytopathic effect rescue | CPE inhibition, % at 9.99 µM | hit rate 1.7% among 350,000; in the data active = CPE inhibition above about 20%, passing the limit was not always enough; tested in BHK-21 cells;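 note: 0% = median of neutral control wells and 100% = median of positive control wells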
PDI inh – inhibitors of human PDI, primary screen, biochemical, turbidity, single point, plate reader; hit rate 0.052% among 350,000; inhibition, % at 10 µM; Protein disulfide-isomerase (Homo sapiens), P07237; PDI insulin aggregation turbidity, A650, 90 min; AID 588391, 2011;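 active = mean inhibition across replicates of 30% or more, whatever share of single replicates reach that level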
Target sequence (P07237 whole entry, looked up): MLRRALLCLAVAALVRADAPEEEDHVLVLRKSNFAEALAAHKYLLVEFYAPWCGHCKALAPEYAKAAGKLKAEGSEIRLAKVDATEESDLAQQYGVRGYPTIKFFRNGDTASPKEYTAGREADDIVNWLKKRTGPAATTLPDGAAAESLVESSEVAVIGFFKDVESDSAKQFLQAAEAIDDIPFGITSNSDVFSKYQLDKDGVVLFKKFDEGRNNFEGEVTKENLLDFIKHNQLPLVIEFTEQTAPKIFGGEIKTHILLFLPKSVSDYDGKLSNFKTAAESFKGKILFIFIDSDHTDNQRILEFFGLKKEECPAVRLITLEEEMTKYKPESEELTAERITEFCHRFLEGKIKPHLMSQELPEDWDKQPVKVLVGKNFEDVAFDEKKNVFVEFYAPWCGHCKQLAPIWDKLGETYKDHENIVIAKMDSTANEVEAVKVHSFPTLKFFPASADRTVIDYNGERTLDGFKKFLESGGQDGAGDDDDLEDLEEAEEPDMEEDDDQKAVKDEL
CFTR F508del cor – F508del CFTR correction, initial screen, CFBE line, single point; CFBE cells, YFP halide quenching; stimulated with forskolin plus potentiator P3; % fluorescence drop versus neutral controls; hit rate 0.36% among 350,000; AID 720511, 2013; activity (quench increase), % at 7.58 µM;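 active = mean added fluorescence quench of at least 8% versus neutral control, with both replicates also reaching 8%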;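 note: cells transiently co-express mutant CFTR-F508del with the halide-sensitive YFP; corrector assay measuring rescue of mutant channel to the surface after 24 h compound exposure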
The depositor's hits bear a star; ? = inconclusive; . = no result given; ! = a repeat was not active. Sampled rows, rich in hits. Any-hit rate of the full collection: about 2.3%.

SMILES | ERp5 block | C2C12 statin | Cneo AK release | DENV2 CPE rescue | PDI inh | CFTR F508del cor
Nc1nsc2ccccc12 | 3 | 120* | -2 | 0 | 1 | 1
O=C(CN1C(=O)CCS(=O)(=O)c2ccccc21)NCc1ccccc1 | . | 72* | 3 | . | -1 | .
Cc1oc(-c2cccs2)nc1CN1CCC(CO)(CCOc2ccccc2)CC1 | 2 | . | . | 9 | 6 | 1
COc1ccc(S(=O)(=O)Nc2ccc3c(c2)C(=O)N([C@@H](C)CO)C[C@@H](C)[C@@H](CN(C)C(=O)Nc2cccc4ccccc24)OCCCC[C@H](C)O3)cc1 | . | ? | -1 | 2 | . | 2
CNC[C@@H]1OCCCC[C@@H](C)Oc2ccc(NC(=O)Nc3ccccc3)cc2C(=O)N([C@@H](C)CO)C[C@H]1C | 2 | -21 | -1 | . | . | 1
CN1[C@H](C(=O)NCc2ccc(F)cc2)[C@@H](CO)[C@@H]2Cn3c(ccc(-c4ccccc4F)c3=O)[C@@H]21 | 0 | 15 | 0 | 1 | . | 0
CCOC(=O)c1ccc(NS(=O)(=O)c2ccc(-c3coc(C)n3)cc2)cc1 | -14 | 93* | 3 | 0 | 6 | -2
CN(C)CC(=O)Nc1ccc2c(c1)[C@@H]1C[C@@H](CC(=O)NC3CCCCC3)O[C@H](CO)[C@@H]1O2 | -9 | 0 | 1 | 86* | . | -2
C[C@@H]1CN([C@@H](C)CO)C(=O)c2cc(NC(=O)Nc3ccc4c(c3)OCO4)ccc2O[C@@H]1CN(C)Cc1ccc(C(=O)O)cc1 | 39* | 4 | -10 | 1 | . | -1
COc1cccc(CNC(=O)C[C@H]2CC[C@@H](NC(=O)C3CCC3)[C@H](CO)O2)c1 | 0 | -2 | 2 | 36* | . | 2
c1ccc(-c2ncc(CN3CCN(c4ccccn4)CC3)[nH]2)cc1 | -3 | 79* | -1 | 4 | -10 | 0
Cc1cccc(-c2ccc([C@@H]3[C@@H](CO)N4C(=O)CN(C(=O)c5cccnc5)C[C@H]34)cc2)c1 | -7 | . | . | 21* | . | 0
CN1C(=O)c2cc(NS(C)(=O)=O)ccc2OC[C@H]2O[C@@H](CC(=O)O)CC[C@@H]21 | -2 | -6 | 5 | -4 | . | 0
C[C@H]1CN([C@@H](C)CO)C(=O)CCCn2cc(nn2)CO[C@H]1CN(C)Cc1ccc(C(=O)O)cc1 | 1 | . | . | 25* | . | 2
COc1cccc(CNc2ccc(S(N)(=O)=O)cc2)c1OCc1ccccc1F | 2 | . | . | -4 | -1 | .
O=C(O)CSc1nc(-c2ccc(Cl)cc2)nc2c1oc1ccccc12 | 0 | . | 2 | -3 | 0 | -2
CCO[C@H]1OC(C(=O)O)=C[C@@H](c2ccc3c(c2)OCO3)[C@@H]1CCCO | -2 | 17 | -1 | 24* | -9 | -1
C[C@@H]1CN([C@@H](C)CO)C(=O)c2cccc(NC(=O)c3ccc(-c4nccs4)cc3)c2O[C@@H]1CN(C)Cc1ccc(C(F)(F)F)cc1 | -1 | 74* | 4 | 1 | . | 3
COc1ccccc1-c1ccc2n(c1=O)C[C@H]1[C@H](CO)[C@@H](C(=O)N[C@H](C)c3ccccc3)[C@@H]2N1C | -1 | 11 | 1 | 74* | . | -2
Cc1ccc(-c2nc(NCCCO)c3ccccc3n2)cc1 | 5 | 7 | -1 | 31* | -8 | .
CC(=O)N[C@@H]1CC[C@@H](CCNC(=O)C2CCC2)O[C@@H]1CO | -3 | -2 | -1 | 4 | . | -1
O=C(C[C@@H]1C=C[C@@H](NC(=O)C2CCC2)[C@H](CO)O1)NCc1ccncc1 | -1 | 0 | 0 | 19 | . | 2
C[C@@H]1CN([C@@H](C)CO)C(=O)c2cc(C#CC3CCCC3)cnc2O[C@@H]1CN(C)Cc1ccncc1 | -3 | -29 | 12 | 5 | . | 5
O=C(C1=C[C@@H](c2ccc3c(c2)OCO3)C[C@@H](OCc2ccc(CO)cc2)O1)N1CCCCCCC1 | 1 | . | 0 | -8 | . | -3
CCC(=O)N1C[C@H](C)[C@H](OC)CN(C)C(=O)c2cc(NC(=O)NC(C)C)ccc2OC[C@H]1C | 2 | 17 | 2 | -5 | . | -3
SMILES | ERp5 block | C2C12 statin | Cneo AK release | DENV2 CPE rescue | PDI inh | CFTR F508del cor
COC(=O)CSC1=C(C#N)C(c2ccc(C)o2)CC(=O)N1 (stereo not drawn) | -1 | -1 | 0 | 1 | 7 | 9.7*
CCOC(=O)C1CCN(C(=O)COC(=O)c2ccc([N+](=O)[O-])o2)CC1 | 4 | -1 | -1 | 76* | 6 | 0
CS(=O)(=O)N1CC2(C1)[C@H](c1ccccc1)[C@@H](CO)N2Cc1ccc(F)cc1 | 0 | . | . | 7 | . | -3
Cc1cccc(S(=O)(=O)N2CCCCN3[C@H](CO)[C@H](c4ccc(-c5cccnc5)cc4)[C@@H]3C2)c1 | -2 | . | 54 | 47* | . | -1
O=C(CSc1ccc(Cl)cc1)N1CCN(c2c(Cl)cccc2[N+](=O)[O-])CC1 | . | 67* | 18 | . | 2 | .
Cc1c(NC(=O)C(C)OC(=O)COc2cccc3c2OC(C)(C)C3)c(=O)n(-c2ccccc2)n1C (stereo not drawn) | . | 114* | 9 | . | 1 | .
CCCNC(=O)C[C@@H]1CC[C@@H]2[C@H](COC[C@H](O)CN2C(=O)c2ccccn2)O1 | -3 | 0 | -2 | -3 | . | 0
CCC(=O)N(C)C[C@H]1Oc2cc(C3=CCCC3)ccc2S(=O)(=O)N([C@H](C)CO)C[C@@H]1C | 1 | -7 | -2 | 5 | . | -1
Cc1ccc([N+](=O)[O-])cc1NC(=O)/C=C/C(=O)O | -7 | 13 | 0 | 7 | 0 | 2
C/C=C/c1ccc(C2[C@@H]3CN(C(=O)Nc4ccc5c(c4)OCO5)C[C@H]2N3)cc1 (stereo partly drawn) | . | . | . | 27*! | . | -2
Cc1ccc(OCCn2c(=S)[nH]c3ccccc32)c(C(C)C)c1 | 1 | 19 | 97* | -9 | -2 | -6
O=C(C[C@H]1CC[C@@H](NC(=O)Nc2ccc3c(c2)OCO3)[C@@H](CO)O1)NCc1ccc2c(c1)OCO2 | -6 | 4 | -1 | 20* | . | 2
CNC(=O)C[C@H]1CC[C@H]2[C@@H](COC[C@@H](O)CN2Cc2ccncc2)O1 | 0 | 1 | 4 | -11 | . | 1
Cc1n[nH]c(=O)c2c(NC(=O)CSc3nnnn3-c3ccc(O)cc3)oc(C)c12 | -10 | 3 | 0 | -3 | 43* | -4
C[C@@H]1CN([C@@H](C)CO)C(=O)Cc2cc(NC(=O)Cc3ccccc3)ccc2O[C@@H]1CN(C)C(=O)Nc1ccccc1 | 7 | -5 | -7 | -9 | . | 1

Source: PubChem BioAssay
